Values joined by “and” are separate entries in the source; they are usually repeats but may differ in a detail not shown here. Equal values may be shown once.
Experiments:
Type in all cases: functional
Bos taurus = organism: Bos taurus; experiment: Effect on rate of glucuronidation of the hydroxyl group by bovine UDP-glucuronyltransferase
In short: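 UDP formed during glucuronidation was measured by a coupled enzymatic assay, and the rate was calculated from NADH absorbance using an extinction coefficient of 6.22 × 10^6 cm2 mol-1. Test agents were dissolved in DMSO at final concentrations of 0.5 mM (hydroxyl-substituted pyridines) and 0.1 mM (hydroxyl-substituted isoquinolines). Model compounds lacking the thiosemicarbazone group were used because thiosemicarbazones interfere with the absorbance.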

Mus musculus [1] = organism: Mus musculus; experiment: antineoplastic activity on the survival time of mice bearing L1210 leukemia. Average weight change of mice from onset to termination of drug treatment.
In short: (§1)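 L1210 leukemia-bearing CD2F1 mice, 5-10 per group, received the drug as an ip suspension once daily for 6 consecutive days, starting 24 h after tumor implantation. %T/C is treated over control survival time ×100. Average weight change is measured from the onset to the termination of treatment.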

Mus musculus [2] = organism: Mus musculus; experiment: antineoplastic activity on the survival time of mice bearing L1210 leukemia.% T/C represents the ratio of the survival time of treated to control mice * 100.; in short: as §1
Mus musculus [3] = organism: Mus musculus; experiment: The compound was tested for antineoplastic activity on the survival time of mice bearing L1210 leukemia. Average survival time includes only those mice that died prior to day 60.
In short: (§2)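 CD2F1 mice bearing L1210 leukemia, 5-10 per group. Drug was given ip as a suspension twice daily (about 12 h apart) for 6 consecutive days, starting 24 h after tumor implantation. Mean survival counts only mice dying before day 60. Survivors beyond 60 days are scored as long-term. Body-weight change is measured from the start to the end of therapy.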

Mus musculus [4] = organism: Mus musculus; experiment: The compound was tested for antineoplastic activity on the survival time of mice bearing L1210 leukemia. Average weight change of mice from onset to termination of therapy.; in short: as §2
Mus musculus [5] = organism: Mus musculus; experiment: The compound was tested for antineoplastic activity on the survival time of mice bearing L1210 leukemia.% T/C represents the ratio of the survival time of treated to control mice * 100.
Mus musculus [6] = organism: Mus musculus; experiment: The compound was tested for antineoplastic activity on the survival time of mice bearing L1210 leukemia. Optimum daily dosage of the compound.
Mus musculus [7] = organism: Mus musculus; experiment: Survival time of mice(out of 5) bearing L1210 leukemia. Long term survivors are the number of mice that survived for >60 days relative to the total number of treated mice.; in short: as §2
Mus musculus [8] = organism: Mus musculus; experiment: antineoplastic activity on the survival time of mice bearing L1210 leukemia. Daily dosage of the compound.; in short: as §1

Row | Relative rate (Bos taurus) | SMILES | Average weight change (Mus musculus [1]) | T/C (Mus musculus [2]) | further results
1 | 0.08 | Cc1ncc(C)c2c(O)cccc12 |  |  | 
2 | 0.81 | Cc1ccnc(C)c1O |  |  | 
3 |  | N/C(S)=N/N=C\c1ncc(N2CCOCC2)c2c(N)cccc12 | 2% and 7.3% and 6.8% | 138% and 141% and 149% | 
4 |  | CNc1cnc(/C=N\N=C(\N)S)c2ccccc12 | 1% and 3% and 8% | 177% and 159% and 179% | 
5 | 1 | Cc1cc(C)c(O)cn1 |  |  | 
6 | 0.45 | Oc1cccc2cnccc12 |  |  | 
7 |  | N/C(S)=N/N=C\c1ncc(N)c2ccccc12 | 3.2% and 3.6% and 3% | 177% and 174% and 162% | Average survival (Mus musculus [3]): 13.5 days; Average weight (Mus musculus [4]): -7.8%; T/C (Mus musculus [5]): 165%; Dose (Mus musculus [6]): 40 mg/kg; Long-term survivors (Mus musculus [7]): 3
8 |  | NCCNc1cnc(/C=N\N=C(\N)S)c2ccccc12 | -4.6% and -5% | 145% and 120% and 116% | Dose (Mus musculus [8]): 60 mg/kg and 40 mg/kg and 20 mg/kg
9 | 0.65 | Cc1ncccc1O |  |  | 
10 |  | N/C(S)=N/N=C/c1ccc(N)cn1 | -18% and -2.8% and 0% | 129% and 140% and 138% | Average survival (Mus musculus [3]): 19.2 days; Average weight (Mus musculus [4]): -7.6%; T/C (Mus musculus [5]): 234%; Dose (Mus musculus [6]): 20 mg/kg; Long-term survivors (Mus musculus [7]): 1
11 | 1 | Cc1nccc2c(O)cccc12 |  |  | 
12 | 0.59 | Cc1ccc(O)cn1 |  |  | 
